Here are results for eight molecules from ChEMBL document CHEMBL3046705, “Design and synthesis of benzoylphenylureas with fluorinated substituents on the aniline ring as insect growth regulators” (2011).

Holding throughout (format): functional
For assay [1], the system named is Culex pipiens pallens. Kind of assay: Insecticidal activity against fourth-instar larval stage of Culex pipiens pallens (mosquito) assessed as mortality at 0.1 mg/l at 25 +/-1 degC after 8 days. To be noted: 192 h. The gist of the method:
(§1)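 Larvicidal test against mosquito larvae followed a previously reported procedure. Test solutions were made by dissolving each compound in acetone and adding distilled water to give the series of concentrations.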

In assay [2] the test system is Mythimna separata. The assay is described as follows: Insecticidal activity against fourth-instar larval stage of Mythimna separata (Oriental armyworm) infested drug-pretreated corn leaves assessed as mortality at 100 mg/l at 25 +/-1 degC after 4 days.
The test system of assay [3] is Mythimna separata. The assay is described as follows: Insecticidal activity against fourth-instar larval stage of Mythimna separata (Oriental armyworm) infested drug-pretreated corn leaves assessed as mortality at 200 mg/l at 25 +/-1 degC after 4 days.
Assay [4] concerns Mythimna separata. Kind of assay: Insecticidal activity against fourth-instar larval stage of Mythimna separata (Oriental armyworm) infested drug-pretreated corn leaves assessed as mortality at 50 mg/l at 25 +/-1 degC after 4 days.
In assay [5] the test system is Culex pipiens pallens. Kind of assay: Insecticidal activity against fourth-instar larval stage of Culex pipiens pallens (mosquito) assessed as mortality at 0.05 mg/l at 25 +/-1 degC after 8 days. To be noted: 192 h. The essentials:
as §1

Assay [6] concerns Culex pipiens pallens. The assay is described as follows: Insecticidal activity against fourth-instar larval stage of Culex pipiens pallens (mosquito) assessed as mortality at 0.025 mg/l at 25 +/-1 degC after 8 days. Conditions: 192 h. The gist of the method: as §1
Assay [7] relates to Culex pipiens pallens. The assay is described as follows: Insecticidal activity against fourth-instar larval stage of Culex pipiens pallens (mosquito) assessed as mortality at 0.25 mg/l at 25 +/-1 degC after 8 days. To be noted: 192 h. The essentials: as §1
For assay [8], the system named is Mythimna separata. The assay is described as follows: Insecticidal activity against fourth-instar larval stage of Mythimna separata (Oriental armyworm) infested drug-pretreated corn leaves assessed as mortality at 5 mg/l at 25 +/-1 degC after 4 days.
For assay [9], the system named is Mythimna separata. Kind of assay: Insecticidal activity against fourth-instar larval stage of Mythimna separata (Oriental armyworm) infested drug-pretreated corn leaves assessed as mortality at 2.5 mg/l at 25 +/-1 degC after 4 days.
Assay [10] concerns Mythimna separata. Kind of assay: Insecticidal activity against fourth-instar larval stage of Mythimna separata (Oriental armyworm) infested drug-pretreated corn leaves assessed as mortality at 1 mg/l at 25 +/-1 degC after 4 days.
For assay [11], the system named is Culex pipiens pallens. The assay is described as follows: Insecticidal activity against fourth-instar larval stage of Culex pipiens pallens (mosquito) assessed as mortality at 2 mg/l at 25 +/-1 degC after 8 days. To be noted: 192 h. The gist of the method: as §1
Assay [12] has as its system Mythimna separata. The assay is described as follows: Insecticidal activity against fourth-instar larval stage of Mythimna separata (Oriental armyworm) infested drug-pretreated corn leaves assessed as mortality at 25 mg/l at 25 +/-1 degC after 4 days.
The test system of assay [13] is Mythimna separata. Kind of assay: Insecticidal activity against fourth-instar larval stage of Mythimna separata (Oriental armyworm) infested drug-pretreated corn leaves assessed as mortality at 10 mg/l at 25 +/-1 degC after 4 days.
Assay [14] relates to Culex pipiens pallens. The assay is described as follows: Insecticidal activity against fourth-instar larval stage of Culex pipiens pallens (mosquito) assessed as mortality at 0.01 mg/l at 25 +/-1 degC after 8 days. Conditions: 192 h. The essentials:
as §1

In assay [15] the test system is Culex pipiens pallens. The assay is described as follows: Insecticidal activity against fourth-instar larval stage of Culex pipiens pallens (mosquito) assessed as mortality at 0.005 mg/l at 25 +/-1 degC after 8 days. Conditions: 192 h. The gist of the method:
as §1

Assay [16] has as its system Culex pipiens pallens. The assay is described as follows: Insecticidal activity against fourth-instar larval stage of Culex pipiens pallens (mosquito) assessed as mortality at 0.0025 mg/l at 25 +/-1 degC after 8 days. To be noted: 192 h. The essentials: as §1

Consider `O=C(NC(=O)c1c(F)cccc1F)Nc1ccc(OCC=C(Cl)Cl)cc1`, for which the mortality at 0.1 µg/mL in the assay on Culex pipiens pallens [1] worked out at 100%. For the same molecule, the mortality at 100 µg/mL in the assay on Mythimna separata [2] is 80%. Moreover, in the assay on Mythimna separata [3], the mortality at 200 µg/mL amounted to 90%. The mortality at 50 µg/mL with Mythimna separata [4] was 60%. The mortality at 0.05 µg/mL with Culex pipiens pallens [5] was 70%. Further, the mortality at 0.025 µg/mL with Culex pipiens pallens [6] is 60%.

Consider `O=C(NC(=O)c1c(F)cccc1F)Nc1ccc(COC(C(F)(F)F)C(F)(F)F)cc1`, for which, in the assay on Culex pipiens pallens [1], the mortality at 0.1 µg/mL came to 80%. The mortality at 0.25 µg/mL with Culex pipiens pallens [7] was 100%. Moreover, the mortality at 100 µg/mL in the assay with Mythimna separata [2] was determined as 10%. Moreover, the mortality at 200 µg/mL in the assay on Mythimna separata [3] was 40%. In addition, the mortality at 50 µg/mL in the assay on Mythimna separata [4] is 0%. The mortality at 0.05 µg/mL in the assay on Culex pipiens pallens [5] worked out at 30%.

With `O=C(NC(=O)c1c(F)cccc1F)Nc1ccc(OC(C(F)(F)F)C(F)(F)F)cc1`, in the assay with Culex pipiens pallens [1], the mortality at 0.1 µg/mL was 100%. The mortality at 5 µg/mL in the assay on Mythimna separata [8] is 90%. The mortality at 2.5 µg/mL in the assay with Mythimna separata [9] turned out to be 80%. Further, the mortality at 1 µg/mL in the assay on Mythimna separata [10] is 0%. Besides, in the assay with Culex pipiens pallens [5], the mortality at 0.05 µg/mL was found to be 80%. Besides, the mortality at 0.025 µg/mL in the assay on Culex pipiens pallens [6] stood at 70%.

As for `O=C(NC(=O)c1c(F)cccc1F)Nc1ccc(COc2cc(Cl)c(OC(F)(F)C(F)F)c(Cl)c2)cc1`, the mortality at 2 µg/mL with Culex pipiens pallens [11] worked out at 0%. Besides, in the assay on Mythimna separata [12], the mortality at 25 µg/mL amounted to 100%. Also, the mortality at 5 µg/mL in the assay with Mythimna separata [8] came to 10%. For the same molecule, the mortality at 10 µg/mL in the assay with Mythimna separata [13] amounted to 40%.

`O=C(NC(=O)c1c(F)cccc1F)Nc1ccc(Oc2cc(Cl)c(OC(F)(F)C(F)F)c(Cl)c2)c(Cl)c1`: the mortality at 25 µg/mL in the assay with Mythimna separata [12] is 90%. Moreover, in the assay with Culex pipiens pallens [14], the mortality at 0.01 µg/mL was 80%. In the assay on Mythimna separata [13], the mortality at 10 µg/mL is 60%. The mortality at 50 µg/mL with Mythimna separata [4] stood at 100%. Besides, in the assay with Culex pipiens pallens [15], the mortality at 0.005 µg/mL was 30%. Further, in the assay with Culex pipiens pallens [6], the mortality at 0.025 µg/mL amounted to 100%.

Consider `O=C(NC(=O)c1c(F)cccc1F)Nc1ccc(Oc2cc(Cl)c(OC(F)(F)C(F)F)c(Cl)c2)cc1`, for which the mortality at 2.5 µg/mL in the assay with Mythimna separata [9] came to 100%. Further, in the assay on Mythimna separata [10], the mortality at 1 µg/mL amounted to 0%. Further, the mortality at 0.0025 µg/mL in the assay on Culex pipiens pallens [16] stood at 50%. For the same molecule, the mortality at 0.005 µg/mL in the assay with Culex pipiens pallens [15] was 100%.

For the molecule `O=C(NC(=O)c1c(F)cccc1F)Nc1ccc(C(F)(C(F)(F)F)C(F)(F)F)cc1`, the mortality at 0.01 µg/mL with Culex pipiens pallens [14] was found to be 100%. Further, the mortality at 5 µg/mL in the assay on Mythimna separata [8] stood at 100%. The mortality at 2.5 µg/mL in the assay with Mythimna separata [9] worked out at 90%. Moreover, the mortality at 1 µg/mL with Mythimna separata [10] came to 0%. Also, the mortality at 0.0025 µg/mL with Culex pipiens pallens [16] is 80%. Also, in the assay on Culex pipiens pallens [15], the mortality at 0.005 µg/mL is 90%.

As to `O=C(NC(=O)c1c(F)cccc1F)Nc1cc(Cl)c(OC(F)(F)C(F)F)c(Cl)c1` [HEXAFLUMURON], in the assay on Culex pipiens pallens [7], the mortality at 0.25 µg/mL was determined as 100%. Besides, in the assay on Mythimna separata [13], the mortality at 10 µg/mL was 80%.
